Common to all, as to format: functional, cell-based
In assay [1] the target is Calcitonin gene-related peptide type 1 receptor (Homo sapiens) (UniProt Q16602). The experiment in a line: (§1) Antagonist activity against human CGRP1 expressed in HEK293 cells assessed as inhibition of human alpha-CGRP-promoted cAMP production. Set-up: concentration or dose not given beside the values. The conditions noted are these: concentration not given here. The procedure, abridged: (§2)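 HEK293 cells stably expressing CRLR, seeded at 5000 cells/well. Cells preincubated with peptide analogues for 15 min at 37 °C, then stimulated with 0.5 nM α-CGRP for 15 min at 37 °C. cAMP measured with a fluorescence-based kit. Peptides tested up to 100 µM. At least three independent experiments in triplicate, analysed by nonlinear curve fitting; mean ± SEM.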

Assay [2] concerns the target Calcitonin gene-related peptide type 1 receptor (Homo sapiens, UniProt O60894+Q16602). The assay is described as §1. An outline of the steps:
as §2

For assay [3], the target named is Calcitonin gene-related peptide type 1 receptor (Homo sapiens) (UniProt Q16602). In words: Partial agonist activity at human CGRP1 expressed in HEK293 cells assessed by measuring cAMP production upto 1 uM. The procedure, abridged:
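HEK293 cells stably expressing CRLR were exposed to CGRP27-37 analogues up to 1 µM without α-CGRP. cAMP production was measured with a fluorescence-based kit as the read-out.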
(In general: Changes in cAMP serve as a functional read-out for many G protein-coupled receptors.)

As a reminder, the inhibition is how much of the control response was suppressed. The term IC50 denotes the concentration needed to halve the response being measured.

Calls of active or inactive are those of the source. No cut-off for these calls is given here. Where a SMILES comes first, the peptide text is derived from it.

Chain of Calcitonin gene-related peptide type 1 receptor (Homo sapiens) (Q16602 whole entry): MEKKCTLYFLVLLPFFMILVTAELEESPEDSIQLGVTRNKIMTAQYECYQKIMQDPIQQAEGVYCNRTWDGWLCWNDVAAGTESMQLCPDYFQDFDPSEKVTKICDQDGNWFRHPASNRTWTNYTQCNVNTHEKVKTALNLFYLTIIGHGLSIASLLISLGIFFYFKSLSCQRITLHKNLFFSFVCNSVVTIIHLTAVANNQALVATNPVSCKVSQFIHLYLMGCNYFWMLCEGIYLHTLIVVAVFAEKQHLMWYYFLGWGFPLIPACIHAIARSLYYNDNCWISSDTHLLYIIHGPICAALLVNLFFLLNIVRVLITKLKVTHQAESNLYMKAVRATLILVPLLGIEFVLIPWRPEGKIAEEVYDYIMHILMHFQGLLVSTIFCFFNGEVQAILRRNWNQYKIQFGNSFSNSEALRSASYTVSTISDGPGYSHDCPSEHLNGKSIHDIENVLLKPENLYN
Chain of Calcitonin gene-related peptide type 1 receptor (Q16602 whole entry, one chain of several): as the sequence (Q16602 whole entry) above

Take `CC(C)[C@H](NC(=O)[C@H](CC(=O)O)NC(=O)[C@@H](NC(=O)[C@@H]1CCCN1C(=O)[C@@H](NC(=O)[C@@H](N)Cc1ccccc1)C(C)C)[C@@H](C)O)C(=O)N[C@H]1CC[C@H]2CC[C@@H](C(=O)N[C@@H](Cc3ccccc3)C(=O)N[C@@H](C)C(=O)N[C@@H](Cc3ccccc3)C(N)=O)N2C1=O`: the inhibition in assay [1] was found to be 70%. The IC50 in assay [2] was 107 nM. In addition, in assay [3], the result was inactive.

Turning to `CC(C)[C@H](NC(=O)N(CC(=O)O)NC(=O)[C@@H](NC(=O)[C@@H]1CCCN1C(=O)[C@@H](NC(=O)[C@@H](N)Cc1ccccc1)C(C)C)[C@@H](C)O)C(=O)NCC(=O)N1CCC[C@H]1C(=O)N[C@@H](Cc1ccccc1)C(=O)N[C@@H](C)C(=O)N[C@@H](Cc1ccccc1)C(N)=O` (HELM PEPTIDE1{F.V.P.T.[O=C(O)CN(N[*:1])C(=O)[*:2]].V.G.P.F.A.F.[am]}$$$$V2.0), the inhibition in assay [1] amounted to 59%. For the same molecule, the IC50 in assay [2] was 380 nM. For the same molecule, the outcome in assay [3] was inactive.

Values taken from ChEMBL document CHEMBL1142953, “Calcitonin gene-related peptide analogues with aza and indolizidinone amino acid residues reveal conformational requirements for antagonist activity at the human calcitonin gene-related peptide 1 receptor” (J Med Chem, 2007).
